Compounds with a hit are over-represented: about 3.4% of the library has one in this group of screens.
SIRT5 inh = blocks human SIRT5 desuccinylation of peptide | Q9NXA8 | Purified SirT5, succinyl-peptide AMC, trypsin-coupled fluorescence | inhibition, % at 15 µM | 330,000 compounds, 1.1% hits | AID 652115; in the data active means inhibition above about 15%
Target sequence (Q9NXA8 whole entry, looked up): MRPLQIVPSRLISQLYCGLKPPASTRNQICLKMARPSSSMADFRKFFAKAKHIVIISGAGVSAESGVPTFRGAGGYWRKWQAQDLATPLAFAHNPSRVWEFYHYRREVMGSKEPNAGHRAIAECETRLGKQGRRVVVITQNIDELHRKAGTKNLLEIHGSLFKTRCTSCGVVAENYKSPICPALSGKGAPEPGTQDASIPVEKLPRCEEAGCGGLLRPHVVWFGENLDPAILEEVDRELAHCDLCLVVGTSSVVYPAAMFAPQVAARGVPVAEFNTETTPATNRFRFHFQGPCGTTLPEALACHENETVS
rRNA inh HTS = inhibitors of bacterial rRNA selective over humanized ribosomes. E. coli WT GFP vs humanized-ribosome RFP mutants, fluorescence, 24 h; stronger effect = lower value; DMSO median 0, no signal -100. GFP signal change (wild-type ribosome), % (no concentration beside the values). 350,000 compounds, 1.6% hits;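 active means significant combined selectivity score with lowered wild-type GFP, culture density cut under 30%, mutant RFP and density less affected; inactive means any of these conditions unmet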
S100A4 inh HTS = blocks human S100A4 binding to myosin IIA peptide | S100A4/TAMRA-MyoIIA peptide fluorescence polarization | inhibition, % at 10.7 µM | 360,000 compounds, 0.14% hits | AID 652163;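 active means mean inhibition of at least 70% across replicates, with every replicate also reaching that level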
Target sequence (P26447 whole entry, looked up): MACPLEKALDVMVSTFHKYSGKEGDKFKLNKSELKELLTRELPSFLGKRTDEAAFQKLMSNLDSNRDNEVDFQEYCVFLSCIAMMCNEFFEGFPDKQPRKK
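Material: human S100A4 monomer with TAMRA-labelled myosin IIA peptide; buffer or medium: HEPES pH 7.2 with CaCl2, KCl, NaCl, DTT, Triton; compound dosing: one concentration per compound; schedule: 5 min incubation before reading; benchmarks: neutral control DMSO, positive control TFP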
MLL AF4-AF9 inh = blocks AF4 peptide binding to human AF9. P42568. AlphaScreen, biotin-AF4 peptide binding to FLAG-AF9. inhibition, % at 10 µM. 350,000 compounds, 0.47% hits;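 active means every replicate reaching a set inhibition limit, whatever the replicate mean, cut at about 25% in these data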;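 further: 0% = plate neutral control median and 100% = total signal loss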
ERAP1 HTS inh = ERAP1 (human) enzyme inhibition; recombinant ERAP1, Leu-AMC fluorescence, 60 min; inhibition, % at 10.7 µM; 340,000 compounds, 0.15% hits;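 active means mean replicate inhibition of at least 30%, or all replicates individually reaching that 30% level; inactive means mean below 30% and not every replicate reaching it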;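 further: 0% = neutral control wells and 100% = L-leucinethiol positive control wells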
E-selectin induc = induces E-selectin expression in human endothelial cells; P16581; HUVEC E-selectin immunofluorescence imaging; normalized: neutral wells 0, TNF-alpha wells 100; 260,000 compounds, 0.37% hits; activation, % at 7.58 µM;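 active means mean E-selectin-positive cell signal at least 10% of the positive control, reached in at least 60% of replicates, without over 20% cell loss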
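Read-out basis: % PE-positive cells; Test system: HUVEC primary endothelial cells; Technique: immunofluorescence imaging; Dosing: single-point compound dose.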
* marks the source's active call; other numbers are inactive results; nt = not tested or not shown; ! = not confirmed by another sample.

SMILES	SIRT5 inh	rRNA inh HTS	S100A4 inh HTS	MLL AF4-AF9 inh	ERAP1 HTS inh	E-selectin induc
O=C(O)[C@@H]1CCCN1C(=O)c1ccccc1N1C(=O)[C@@H]2Cc3c([nH]c4ccccc34)C(c3cccc(Cl)c3)N2C1=O (some centres undefined)	1.6	-20.9	-1.5	0.7	32.7*	nt
Cc1ccc(S(=O)(=O)Nc2ccc3c(c2)CC(=O)N([C@@H](C)CO)C[C@H](C)[C@@H](CN(C)C(=O)Nc2c(C)noc2C)O3)cc1	-6.3	2.2	26.2	-2.6	-0.4	-0.1
CN1CCN(CC(O)COc2ccc(C(=O)O)cc2)CC1 (centres undefined)	-0.3	11.9	-10.7	-1.4	-0.3	-0.2
O=C(NCc1ccc(-c2nc3ccccc3s2)cc1)c1ccco1	-0.9	-19.9*	-4.9	-3.8	-1.7	-0.3
O=S1(=O)CC(N2CCN(Cc3ccccc3F)CC2)CN1Cc1cn(Cc2cccc(Cl)c2)nn1 (centres undefined)	-2.9	-24.2*	0.6	0.8	nt	-0.3
CC(C)NC(=O)NCC[C@@H]1CC[C@H](NS(=O)(=O)c2ccccc2)[C@H](CO)O1	nt	2.3	nt	nt	nt	nt
C[C@@H]1CN([C@@H](C)CO)C(=O)Cc2cc(NS(=O)(=O)c3ccccc3)ccc2O[C@H]1CN(C)CC1CCCCC1	19.0*	-2.0	54.4	6.0	-1.2	1.4
Cc1ccc(NC(=O)CN2C(=O)N/C(=C/c3cc(C)n(-c4cccc(C(=O)O)c4)c3C)C2=O)cc1	19.2*	12.5	-6.8	-6.0	-4.5	nt
C[C@@H]1CN([C@@H](C)CO)C(=O)c2cc(C3=CCCCC3)cnc2O[C@H]1CN(C)C(=O)Cc1cccnc1	-2.5	-3.1	14.0	0.2	7.9	0.1
Cc1ccc(S(=O)(=O)N(C)C[C@H]2OCc3cn(nn3)CCCC(=O)N([C@@H](C)CO)C[C@@H]2C)cc1	20.2*!	4.1	2.5	-2.0	6.5	0.1
COc1cc2c3nnc(-c4ccccc4)c-3cn(Cc3ccc(F)cc3)c2cc1OC	-1.8	2.3	-2.7	1.0	-25.1	nt
C/C=C/c1ccc([C@@H]2[C@@H](CO)N(C(=O)C3CCC3)[C@H]2CN(CC)C(=O)CC)cc1	2.6	-0.5	-4.6	-3.7	1.9	0.1
C[C@@H]1CCCCO[C@@H](CN(C)Cc2ccccc2)[C@@H](C)CN([C@@H](C)CO)C(=O)c2cc(NC(=O)Cc3ccccc3)ccc2O1	-0.6	1.0	-25.0	3.3	1.6	nt
COc1cc(C(=O)NCC(c2cccs2)N(C)C)cc(Cl)c1OC(C)C (centres undefined)	-2.9	nt	-5.3	3.6	11.2	nt
COc1nc(N2CCOCC2)nc(-n2cccc2)n1	22.6*	-1.2	-0.7	nt	-0.5	nt
NC(=S)N=Nc1c(O)n(CCCl)c2ccccc12	18.8*	13.4	-0.2	0.4	0.4	nt
Cc1ccc2[nH]c3c(NCc4ccccc4)ncnc3c2c1	3.2	-52.5	-0.3	2.6	0.3	0.0
C[C@H](CO)N1C[C@H](C)[C@H](CN(C)CC2CCCCC2)Oc2ccc(NC(=O)Nc3ccc4c(c3)OCO4)cc2CC1=O	0.9	1.0	6.5	9.1	2.9	0.7
COc1ccc2c3c(n(C)c2c1)[C@H](CO)N(C(C)=O)CC31CCN(C(=O)c2ccccc2)CC1	-2.7	-1.8	2.8	2.4	1.2	0.2
O=C(c1ccccc1)c1ccccc1	-0.6	8.5	1.4	-3.3	-1.4	nt
O=C(O)c1ccc(S(=O)(=O)Nc2ccc(O)c(Sc3nc4ccccc4s3)c2)cc1	0.5	-23.4*	0.4	-2.5	1.6	nt
COC1=CC(=Cc2c(N)n3nc(CC(=O)N4CCOCC4)sc3nc2=O)C=C(OC)C1=O	14.7	14.7	-7.1	-0.2	1.4	nt
C[C@H](CO)N1C[C@H](C)[C@H](CN(C)S(=O)(=O)c2ccccc2)Oc2ccc(NC(=O)Nc3ccc(C(F)(F)F)cc3)cc2C1=O	1.2	3.2	-0.2	-2.2	3.1	-3.5
C[C@H](CO)N1C[C@H](C)[C@H](CN(C)Cc2ccc3c(c2)OCO3)Oc2ccc(NC(=O)Cn3cnnn3)cc2C1=O	3.0	2.0	-12.5	1.5	2.4	38.5*
CC(=O)NC1C(=O)N(CCN2CCOCC2)c2ccc(Br)cc21 (centres undefined)	-1.1	15.9	-3.1	16.1	14.9	0.0
SMILES	SIRT5 inh	rRNA inh HTS	S100A4 inh HTS	MLL AF4-AF9 inh	ERAP1 HTS inh	E-selectin induc
O=C(NNc1c2ccccc2nc2ccccc12)C(O)c1ccccc1 (centres undefined)	0.2	-26.8*	-2.8	nt	-7.6	nt
CCNC(=O)C[C@@H]1CC[C@H]2[C@@H](COC[C@H](O)CN2C(=O)c2cccnc2)O1	17.4*	-1.7	-45.1	-2.2	2.4	0.1
COc1ccc(CCN(C)Cc2c(O)ccc3cc(Br)ccc23)cc1OC	-4.1	-26.9*	-1.5	10.5	-3.3	-0.1
C[C@H]1CN(C)C(=O)Cc2ccccc2O[C@H]1CN(C)S(C)(=O)=O	nt	3.0	nt	nt	nt	nt
CCCC(=O)Nc1ccc2c(c1)OC[C@@H](C)N(C(=O)c1ccccc1F)C[C@H](C)[C@H](OC)CN(C)C2=O	nt	-2.6	nt	nt	nt	-0.1
CO[C@H]1CN(C)C(=O)c2cc(NS(=O)(=O)c3ccccc3)ccc2OC[C@H](C)N(Cc2nccs2)C[C@@H]1C	-5.0	-0.2	20.2	0.4	-2.3	-0.3
C[C@H](CO)N1C[C@H](C)[C@H](CN(C)C(=O)Nc2ccc(C(F)(F)F)cc2)Oc2ccc(NC(=O)Cn3cnnn3)cc2CC1=O	-4.7	1.6	0.3	-0.8	1.3	41.5*
Cc1oc(-c2cccs2)nc1CN1CCN(CC(C)C)C(CCO)C1 (centres undefined)	0.6	3.3	-0.9	-10.2	-0.2	nt
Brc1cnc2nc(SCc3nc4ccccc4[nH]3)[nH]c2c1	-0.5	6.5	-1.6	-1.7	2.2	52.8*
C[C@@H]1CN([C@H](C)CO)C(=O)Cc2cc(NC(=O)Cn3cnnn3)ccc2O[C@@H]1CN(C)CC1CCCCC1	5.5	2.0	-16.9	7.7	-1.9	0.0
C[C@H]1CN([C@@H](C)CO)C(=O)c2cc(-c3ccc(F)cc3)cnc2O[C@H]1CN(C)C(=O)c1ccncc1	nt	2.6	nt	nt	nt	0.5
CCc1ccc(S(=O)(=O)/N=C2\C=C(Nc3ccc(C(=O)O)cc3)C(=O)c3ccccc32)cc1	2.1	6.8	-0.5	28.5*	6.7	-0.1
CO[C@H]1CN(C)C(=O)c2cc(NC(=O)Nc3ccc(C(F)(F)F)cc3)ccc2OC[C@H](C)NC[C@H]1C	3.6	-10.6	136.0*	-6.4	1.6	0.1
